ChEMBL document CHEMBL2151019, “Potent and selective inhibitors of PI3Kδ: obtaining isoform selectivity from the affinity pocket and tryptophan shelf” (Bioorg Med Chem Lett, 2012)

Legend:
[1] = Selectivity ratio of IC50 for PI3Kgamma to IC50 for PI3Kdelta
Summary of the method: (§1)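 Ratios of biochemical IC50 values, each against the PI3Kδ IC50. Both IC50s come from the fluorescence polarization assay monitoring PIP2-to-PIP3 conversion by each Class I isoform.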

[2] = Selectivity ratio of IC50 for PI3Kalpha to IC50 for PI3Kdelta; summary of the method: as §1
[3] = target: T1, Phosphatidylinositol 4,5-bisphosphate 3-kinase catalytic subunit delta isoform (Homo sapiens, UniProt O00329); assay: Inhibition of PI3K p110delta using PIP2 as substrate assessed as PIP3 formation by fluorescence polarization assay
T1 sequence (O00329 whole entry): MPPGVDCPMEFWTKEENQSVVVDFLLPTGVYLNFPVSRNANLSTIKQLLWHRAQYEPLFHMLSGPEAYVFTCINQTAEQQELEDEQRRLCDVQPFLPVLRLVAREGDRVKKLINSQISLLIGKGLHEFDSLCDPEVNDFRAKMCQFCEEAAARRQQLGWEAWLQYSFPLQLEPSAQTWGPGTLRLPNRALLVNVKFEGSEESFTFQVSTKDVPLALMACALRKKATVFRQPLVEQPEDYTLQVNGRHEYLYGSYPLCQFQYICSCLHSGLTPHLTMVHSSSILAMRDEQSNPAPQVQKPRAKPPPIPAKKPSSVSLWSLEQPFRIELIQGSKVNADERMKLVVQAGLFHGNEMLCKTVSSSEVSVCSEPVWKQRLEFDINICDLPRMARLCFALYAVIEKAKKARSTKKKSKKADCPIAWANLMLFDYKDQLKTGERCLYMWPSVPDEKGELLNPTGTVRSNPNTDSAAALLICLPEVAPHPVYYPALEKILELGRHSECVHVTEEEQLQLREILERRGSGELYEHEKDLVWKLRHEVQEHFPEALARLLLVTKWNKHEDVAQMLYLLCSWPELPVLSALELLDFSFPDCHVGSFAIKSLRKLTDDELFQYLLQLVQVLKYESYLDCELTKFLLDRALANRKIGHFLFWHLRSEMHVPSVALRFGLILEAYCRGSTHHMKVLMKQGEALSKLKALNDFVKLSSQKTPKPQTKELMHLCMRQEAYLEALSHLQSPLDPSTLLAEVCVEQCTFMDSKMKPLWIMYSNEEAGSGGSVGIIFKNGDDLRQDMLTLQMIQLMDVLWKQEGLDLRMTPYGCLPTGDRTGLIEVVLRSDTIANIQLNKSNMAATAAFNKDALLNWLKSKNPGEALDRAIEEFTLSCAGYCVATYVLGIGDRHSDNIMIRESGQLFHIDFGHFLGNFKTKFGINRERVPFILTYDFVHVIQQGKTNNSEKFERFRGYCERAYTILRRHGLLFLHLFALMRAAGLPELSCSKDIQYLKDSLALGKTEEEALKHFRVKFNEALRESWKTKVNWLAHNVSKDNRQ
Summary of the method: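 Biochemical fluorescence polarization assay following conversion of PIP2 to PIP3 by PI3Kδ; IC50 determined.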

[4] = Selectivity ratio of IC50 for PI3Kbeta to IC50 for PI3Kdelta; summary of the method: as §1
[5] = AUC in CD1 mouse at 5 mg/kg, po; format: ADME, organism-based; set-up: dose 5 mg/kg, route oral; settings: plasma
Summary of the method: (§2)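 Female CD-1 mice were given a 5 mg/kg oral dose as an MCT suspension (0.5% methylcellulose/0.2% Tween-80). Cmax, AUC and half-life came from the plasma concentration–time profiles.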

[6] = Oral bioavailability in CD1 mouse at 5 mg/kg; format: ADME, organism-based; settings: in vivo
Summary of the method: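 Female CD-1 mice received an IV dose of 1 mg/kg in 5% DMSO/5% Cremophor and an oral dose of 5 mg/kg as an MCT suspension (0.5% methylcellulose/0.2% Tween-80). Plasma exposure was compared between the two routes.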

[7] = Half life in BALB/c mouse at 20 mg/kg, po; format: ADME, organism-based; set-up: dose 20 mg/kg, route oral; settings: in vivo
Summary of the method: (§3)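 Female Balb/c mice received the compound orally as a suspension in 0.5% methylcellulose/0.2% Tween-80 (MCT). Plasma concentration–time profiles were used to derive Cmax, AUC and terminal half-life.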

[8] = Cmax in Sprague-Dawley rat at 30 mg/kg, po; format: ADME, organism-based; set-up: dose 30 mg/kg, route oral; settings: in vivo
Summary of the method: (§4)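 Oral dosing in male Sprague–Dawley rats used an MCT suspension (0.5% methylcellulose/0.2% Tween-80). Cmax, AUC and terminal half-life were taken from plasma concentration–time curves.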

[9] = AUC in Sprague-Dawley rat at 10 mg/kg, po; format: ADME, organism-based; set-up: dose 10 mg/kg, route oral; settings: plasma; summary of the method: as §4
[10] = AUC in Sprague-Dawley rat at 5 mg/kg, po; format: ADME, organism-based; set-up: dose 5 mg/kg, route oral; settings: plasma; summary of the method: as §4
[11] = Half life in CD1 mouse at 5 mg/kg, po; format: ADME, organism-based; set-up: dose 5 mg/kg, route oral; settings: in vivo; summary of the method: as §2
[12] = Oral bioavailability in Sprague-Dawley rat at 5 mg/kg; format: ADME, organism-based; settings: in vivo
Summary of the method: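 Male Sprague–Dawley rats received an IV dose of 1 mg/kg in 5% DMSO/5% Cremophor and an oral dose of 5 mg/kg as an MCT suspension (0.5% methylcellulose/0.2% Tween-80). Plasma exposure was compared between the two routes.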

[13] = Clearance in Sprague-Dawley rat at 1 mg/kg, iv; format: ADME, organism-based; set-up: dose 1 mg/kg, route intravenous; settings: in vivo
Summary of the method: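 Male Sprague–Dawley rats received 1 mg/kg intravenously in 5% DMSO/5% Cremophor. In vivo clearance was derived from plasma concentrations over time.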

[14] = AUC in BALB/c mouse at 20 mg/kg, po; format: ADME, organism-based; set-up: dose 20 mg/kg, route oral; settings: plasma; summary of the method: as §3
[15] = Half life in BALB/c mouse at 40 mg/kg, po; format: ADME, organism-based; set-up: dose 40 mg/kg, route oral; settings: in vivo; summary of the method: as §3
[16] = Clearance in CD1 mouse at 1 mg/kg, iv; format: ADME, organism-based; set-up: dose 1 mg/kg, route intravenous; settings: in vivo
[17] = Cmax in BALB/c mouse at 20 mg/kg, po; format: ADME, organism-based; set-up: dose 20 mg/kg, route oral; settings: in vivo; summary of the method: as §3
[18] = Cmax in BALB/c mouse at 40 mg/kg, po; format: ADME, organism-based; set-up: dose 40 mg/kg, route oral; settings: in vivo; summary of the method: as §3
[19] = Cmax in Sprague-Dawley rat at 5 mg/kg, po; format: ADME, organism-based; set-up: dose 5 mg/kg, route oral; settings: in vivo; summary of the method: as §4
[20] = Half life in Sprague-Dawley rat at 5 mg/kg, po; format: ADME, organism-based; set-up: dose 5 mg/kg, route oral; settings: in vivo; summary of the method: as §4
[21] = AUC in Sprague-Dawley rat at 30 mg/kg, po; format: ADME, organism-based; set-up: dose 30 mg/kg, route oral; settings: plasma; summary of the method: as §4
[22] = Half life in Sprague-Dawley rat at 10 mg/kg, po; format: ADME, organism-based; set-up: dose 10 mg/kg, route oral; settings: in vivo; summary of the method: as §4
[23] = Volume of distribution at steady state in Sprague-Dawley rat at 1 mg/kg, iv; format: ADME, organism-based; set-up: dose 1 mg/kg, route intravenous; settings: in vivo, read-out: Vdss
Summary of the method: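 Male Sprague–Dawley rats were given 1 mg/kg IV in 5% DMSO/5% Cremophor. Pharmacokinetic parameters were taken from plasma concentrations over time.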

[24] = Cmax in CD1 mouse at 5 mg/kg, po; format: ADME, organism-based; set-up: dose 5 mg/kg, route oral; settings: in vivo; summary of the method: as §2
[25] = AUC in BALB/c mouse at 40 mg/kg, po; format: ADME, organism-based; set-up: dose 40 mg/kg, route oral; settings: plasma; summary of the method: as §3
[26] = Volume of distribution at steady state in CD1 mouse at 1 mg/kg, iv; format: ADME, organism-based; set-up: dose 1 mg/kg, route intravenous; settings: in vivo, read-out: Vdss
Summary of the method: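 Single IV dose of 1 mg/kg in 5% DMSO/5% Cremophor to female CD-1 mice. Pharmacokinetic parameters were taken from plasma concentrations over time.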

[27] = Cmax in Sprague-Dawley rat at 10 mg/kg, po; format: ADME, organism-based; set-up: dose 10 mg/kg, route oral; settings: in vivo; summary of the method: as §4
[28] = Half life in Sprague-Dawley rat at 30 mg/kg, po; format: ADME, organism-based; set-up: dose 30 mg/kg, route oral; settings: in vivo; summary of the method: as §4
[29] = target: T1, Phosphatidylinositol 4,5-bisphosphate 3-kinase catalytic subunit delta isoform; assay: Inhibition of PI3Kdelta-mediated AKT phosphorylation in B cells in presence of human serum; format: cell-based
Summary of the method: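 Cellular assay in the PI3Kδ-dependent B-cell cancer line Ri-1. Downstream pAKT measured with human serum added (serum-shifted); IC50 determined.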

SMILES: CC(C)(O)C1CCN(Cc2cc3nc(-c4c(F)ccc5[nH]ccc45)nc(N4CCOCC4)c3s2)CC1
- Ratio IC50 [1]: 910
- Ratio IC50 [2]: 170
- IC50 [3]: 0.004 µM
- Ratio IC50 [4]: 110

SMILES: CC(C)(O)C1CCN(Cc2nc3nc(-c4c(F)ccc5[nH]ccc45)nc(N4CCOCC4)c3[nH]2)CC1
- IC50 [3]: 0.0019 µM

SMILES: CC(C)(O)C1CCN(Cc2nc3c(N4CCOCC4)nc(-c4c(F)ccc5[nH]ccc45)nc3s2)CC1
- Ratio IC50 [1]: 1400
- Ratio IC50 [2]: 220
- IC50 [3]: 0.0006 µM
- Ratio IC50 [4]: 200

SMILES: CC(C)(O)C1CCN(Cc2ccc3nc(-c4c(F)ccc5[nH]ccc45)nc(N4CCOCC4)c3n2)CC1
- AUC [5]: 2.5 µM·h
- bioavailability [6]: 80%
- half-life [7]: 2.9 h
- Cmax [8]: 4.7 µM
- AUC [9]: 11 µM·h
- AUC [10]: 2.6 µM·h
- half-life [11]: 2.6 h
- bioavailability [12]: 90%
- clearance [13]: 3.54 L/h/kg
- AUC [14]: 13 µM·h
- half-life [15]: 5 h
- clearance [16]: 3.18 L/h/kg
- Cmax [17]: 3.9 µM
- Cmax [18]: 14 µM
- Cmax [19]: 0.5 µM
- half-life [20]: 2.6 h
- AUC [21]: 46 µM·h
- half-life [22]: 3.8 h
- Vd [23]: 8.8 L/kg
- Cmax [24]: 0.9 µM
- AUC [25]: 63 µM·h
- Vd [26]: 4.9 L/kg
- Cmax [27]: 1.2 µM
- half-life [28]: 4.8 h

SMILES: OCc1ccc2nc(-c3c(F)ccc4[nH]ccc34)nc(N3CCOCC3)c2n1
- Ratio IC50 [1]: 38
- IC50 [29]: 0.145 µM
- Ratio IC50 [2]: 14
- IC50 [3]: 0.027 µM
- Ratio IC50 [4]: 3.7

SMILES: CC(C)(O)C1CCN(Cc2ccc3nc(-c4cnc(N)nc4)nc(N4CCOCC4)c3n2)CC1
- Ratio IC50 [1]: 43
- IC50 [29]: 0.145 µM
- Ratio IC50 [2]: 5.4
- IC50 [3]: 0.0026 µM
- Ratio IC50 [4]: 73

SMILES: CC(C)(O)C1CCN(Cc2ccc3nc(-c4cccc5[nH]ncc45)nc(N4CCOCC4)c3n2)CC1
- Ratio IC50 [1]: 260
- IC50 [29]: 0.48 µM
- Ratio IC50 [2]: 22
- Ratio IC50 [4]: 78

SMILES: CC(C)(O)C1CCN(Cc2ccc3nc(-c4cccc5[nH]ccc45)nc(N4CCOCC4)c3n2)CC1
- Ratio IC50 [1]: 610
- IC50 [29]: 0.055 µM
- Ratio IC50 [2]: 370
- Ratio IC50 [4]: 210

SMILES: Fc1ccc2[nH]ccc2c1-c1nc(N2CCOCC2)c2nc(CN3CCOCC3)ccc2n1
- Ratio IC50 [1]: 120
- IC50 [29]: 0.067 µM
- Ratio IC50 [2]: 58
- IC50 [3]: 0.012 µM
- Ratio IC50 [4]: 13

SMILES: CC(C)(O)C1CCN(Cc2nc3c(N4CCOCC4)nc(-c4c(F)ccc5[nH]ccc45)nc3[nH]2)CC1
- Ratio IC50 [1]: 1500
- Ratio IC50 [2]: 330
- Ratio IC50 [4]: 140
